Results published in PubChem BioAssay AID522 (The Scripps Research Institute Molecular Screening Center, 2006).
In all, about 65,000 compounds went through this assay and about 1,200 (1.8%) were called active. What follows is part of a selection rich in actives, with near analogues and random picks from the rest. Unmarked numbers belong to inactive results.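 How the source made its calls: active means activation above the mean activation of all tested compounds plus 3 SD (cut at about 50% in these data); inactive means the rest.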

What follows are compounds tested against Steroidogenic factor 1 (Homo sapiens) (UniProt Q13285) (assay: SF-1 ligand-binding domain transactivation enhancers – cell-based, CHO-K1, Gal4-SF-1 LBD, luciferase luminescence, primary screen (AID 522)). Details: CHO-K1 Gal4-SF-1 LBD luciferase reporter; at 10 µM; stronger effect = higher value; % increase over DMSO SF-1-specific signal.
Chain of Steroidogenic factor 1 (Homo sapiens) (Q13285 whole entry, looked up, the tested form may be a part): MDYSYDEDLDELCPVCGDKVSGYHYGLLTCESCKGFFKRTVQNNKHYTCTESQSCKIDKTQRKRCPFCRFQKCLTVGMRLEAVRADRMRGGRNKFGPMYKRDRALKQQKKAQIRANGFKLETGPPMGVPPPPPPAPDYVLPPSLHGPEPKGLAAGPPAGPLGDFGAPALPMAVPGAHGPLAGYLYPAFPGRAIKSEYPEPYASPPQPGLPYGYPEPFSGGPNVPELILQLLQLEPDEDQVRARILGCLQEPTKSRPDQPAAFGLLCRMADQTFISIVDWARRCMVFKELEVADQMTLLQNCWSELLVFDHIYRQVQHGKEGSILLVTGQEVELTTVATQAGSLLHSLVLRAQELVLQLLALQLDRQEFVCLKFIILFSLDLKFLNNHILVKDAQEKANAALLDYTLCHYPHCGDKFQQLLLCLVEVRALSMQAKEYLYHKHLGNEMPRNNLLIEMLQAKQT
Summary of the method: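 Compound – one dose, 10 µM compound, 1% DMSO · Test system – transient Gal4-SF-1 LBD reporter, CHO-K1 · Input – 4,000 cells in each well · Read-out basis – percent activation relative to DMSO median and mock-transfected background · Replicates – single measurement per compound · Technique – steady-glow luciferase luminescence, read after 15 min reagent incubation · Timing – 20 h compound treatment, 37 °C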
In the case of `CCOC(=O)c1nc(-c2ccc3c(c2)OCO3)[nH]c1C`, the activation is reported as 46.3%.
For `CCOC(=O)C1CCN(Cc2coc3ccc(Cl)cc3c2=O)CC1`, the activation was -25.8%.
`O=C(NCc1cn2ccsc2n1)Nc1ccc(Cl)cc1` gave an activation of -1.8%.
Compound `COc1ccc(CNC(=O)C2CCN(S(=O)(=O)N3CCOCC3)CC2)cc1` has an activation of 18.7%.
Compound `COc1ccc(N(C(=O)c2cccnc2)S(=O)(=O)c2ccc3c(c2)n(C)c(=O)n3C)cc1` has an activation of -24.3%.
`CCOC(=O)C1CCN(C(=O)Cc2c(C(=O)O)[nH]c3ccccc23)CC1` showed an activation of -12.1%.
With `Cc1cc(C)nc(N2CCN(c3ncnc4c3oc3ccccc34)CC2)n1` the activation was -8.8%.
Work on `O=C1CCC(C(=O)Nc2ccc(OC(F)F)cc2)N1` (configuration not stated) yielded an activation of -10.9%.
Work on `Cc1ccc(-c2noc(CN3CCN(Cc4ccccc4)CC3)n2)cc1` yielded an activation of 16.7%.
Compound `COc1ccc(CCNC(=O)CSc2nc(C)nc3c2oc2ccccc23)cc1OC` has an activation of 27.4%.
`CCOC(=O)c1ccn(-c2nc(-c3ccco3)cc(C(F)(F)F)n2)n1` showed an activation of 0.6%.
`CCc1ccc(N2CC(C(=O)NC3=NCCS3)CC2=O)cc1` (configuration not stated) showed an activation of -7.9%.
For `COc1cc(N=Cc2c(O)[nH]c3ccccc23)cc(OC)c1OC`, the activation was -0.5%.
With `CC(C)(C)NC(=O)c1cc(NC(=O)c2ccco2)cc(NC(=O)c2ccco2)c1` the activation was 22%.
For `COc1ccc(-c2cc(C(=O)NC(C(=O)O)C(C)C)c(C)o2)cc1OC` (configuration not stated), the activation was 56.5% (active).
For `C=C(C)COc1ccc(-c2n[nH]c(C)c2-c2ccccc2OC)c(O)c1`, the activation was -12.7%.
For `COc1ccc(-n2ncc3c(N4CCCc5ccccc54)ncnc32)cc1`, the activation was 33.2%.
`CC(=O)OC(C(=O)NC1CCCCC1)c1ccccc1` (configuration not stated) showed an activation of -11.8%.
`CCCCOc1ccc(-c2ncc(C(=O)OCC)c(N)n2)cc1` was tested, and the activation was 49.8% (active).
For `Cc1ccc(-n2nc3cc(Cl)c(NC(=O)c4ccco4)cc3n2)cc1`, the activation was 70.4% (active).
In the case of `Cn1nnc2cc(C(=O)NCCC3=CCCCC3)ccc21`, the activation is reported as 49.9% (active).
With `COc1ccc(C(=O)Nc2ccc3c(c2)OCO3)cc1OC` the activation was 55% (active).
Compound `Cc1cccc(-n2ncc3c(N4CCc5ccccc54)ncnc32)c1` has an activation of 33.4%.
`CCc1nnc(NC(=O)CCC(=O)O)s1` gave an activation of -8.1%.
In the case of `N#CC1=C(N)C(C#N)(C#N)[C@H](c2ccsc2)[C@H]2COCC=C12`, the activation is reported as -1.6%.
Compound `CCSc1nc(C)nc2c1oc1ccccc12` has an activation of -10.2%.
`O=C(COc1cccc(-n2cnnn2)c1)NCCC1=CCCCC1` gave an activation of -3.3%.
